According to ChEMBL document CHEMBL1121744, “Synthesis and antihypertensive activity of a series of 8-substituted 1-oxa-3,8-diazaspiro[4.5]decan-2-ones” (J Med Chem, 1981):
“And” between values parts separate entries of the source, which are not always exact repeats. Equal entries are not always repeated. The source made the active and inactive calls. The calls are words filed in the database; no cut-off is given here.

Assays:
Rattus norvegicus [1] = assay: Antihypertensive activity as percentage fall in systolic blood pressure in spontaneously hypertensive rats after a period of 3 hr for a dose of 12.5 mg/kg po; assay type: functional, Artery
How it was run: (§1)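 Male Okamoto-Aoki SHR, trained, in groups of four matched for mean systolic pressure; one group per run received water vehicle. Oral dosing in water (0.1 mL per 10 g) on two consecutive mornings. After the day-2 dose, rats were restrained at 30.0 ± 1.0 °C. Systolic pressure was read by tail cuff (inflated to 300 mmHg, first pulse) at 1–4 h. % fall is versus the untreated control group, by 1-tail t test (p ≤ 0.05).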

Rattus norvegicus [2] = assay: Antihypertensive activity as percentage fall in systolic blood pressure in spontaneously hypertensive rats after a period of 4 hr for a dose of 12.5 mg/kg po; assay type: functional, Artery; how it was run: as §1
Rattus norvegicus [3] = assay: Antihypertensive activity as percentage fall in systolic blood pressure in spontaneously hypertensive rats after a period of 1 hr for a dose of 12.5 mg/kg po; assay type: functional, Artery; how it was run: as §1
Rattus norvegicus [4] = assay: Antihypertensive activity as percentage fall in systolic blood pressure in spontaneously hypertensive rats after a period of 1 hr for a dose of 50 mg/kg; assay type: functional, Artery; how it was run: as §1
Rattus norvegicus [5] = assay: Antihypertensive activity as percentage fall in systolic blood pressure in spontaneously hypertensive rats after a period of 2 hr for a dose of 12.5 mg/kg po; assay type: functional, Artery; how it was run: as §1
Rattus norvegicus [6] = assay: Percentage fall in systolic blood pressure in spontaneously hypertensive rats after 2 hr following 50 mg/kg p.o.; assay type: functional, Artery; conditions: route oral; how it was run: as §1
Rattus norvegicus [7] = assay: Percentage fall in systolic blood pressure in spontaneously hypertensive rats after 3 h following 50 mg/kg p.o.; assay type: functional, Artery; conditions: route oral; how it was run: as §1
Rattus norvegicus [8] = assay: The antihypertensive activity as percentage fall in systolic blood pressure in spontaneously hypertensive rats after a period of 1 hr for a dose of 25 mg/kg po; assay type: functional, Artery; how it was run: as §1
Rattus norvegicus [9] = assay: The antihypertensive activity as percentage fall in systolic blood pressure in spontaneously hypertensive rats after a period of 2 hr for a dose of 25 mg/kg po; assay type: functional, Artery; how it was run: as §1
Rattus norvegicus [10] = assay: The antihypertensive activity as percentage fall in systolic blood pressure in spontaneously hypertensive rats after a period of 3 hr for a dose of 25 mg/kg po; NS=Not significant; assay type: functional, organism-based; design: dose 25 mg/kg; conditions: Artery; how it was run: as §1
Rattus norvegicus [11] = assay: The antihypertensive activity as percentage fall in systolic blood pressure in spontaneously hypertensive rats after a period of 4 hr for a dose of 25 mg/kg po; NS=Not significant; assay type: functional, organism-based; design: dose 25 mg/kg; conditions: Artery; how it was run: as §1
[12] = (§2) Distribution coefficient between 1-Octanol and phosphate buffer at pH7.4; assay type: physicochemical; conditions: 1-octanol/phosphate buffer, pH 7.4
How it was run: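 Octanol/buffer distribution measured at pH 7.4 in phosphate with sodium chloride. Either HPLC (0.004 M) or shake flask.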

Rattus norvegicus [13] = assay: The antihypertensive activity as percentage fall in systolic blood pressure in spontaneously hypertensive rats after a period of 2 hr for a dose of 75 mg/kg po; NS=Not significant; assay type: functional, organism-based; design: dose 75 mg/kg; conditions: Artery
How it was run: (§3)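 Male Okamoto-Aoki SHR, trained, in groups of four matched for systolic pressure, with a concurrent vehicle control group. Oral dosing on two consecutive mornings, in water as solution or suspension at 0.1 mL/10 g. On day 2 rats were restrained at 30.0 ± 1.0 °C. Tail-cuff systolic pressure, four traces per rat, read at each hour. Per cent fall versus control; 1-tail t test, p ≤ 0.05.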

Rattus norvegicus [14] = assay: The antihypertensive activity as percentage fall in systolic blood pressure in spontaneously hypertensive rats after a period of 3 hr for a dose of 75 mg/kg po; NS=Not significant; assay type: functional, organism-based; design: dose 75 mg/kg; conditions: Artery; how it was run: as §3
Rattus norvegicus [15] = assay: The antihypertensive activity as percentage fall in systolic blood pressure in spontaneously hypertensive rats after a period of 4 hr for a dose of 75 mg/kg po; NS=Not significant; assay type: functional, organism-based; design: dose 75 mg/kg; conditions: Artery; how it was run: as §3
Rattus norvegicus [16] = assay: The antihypertensive activity as percentage fall in systolic blood pressure in spontaneously hypertensive rats after a period of 1 hr for a dose of 50 mg/kg po
[17] = as §2; assay type: physicochemical; conditions: 1-octanol/phosphate buffer, pH 7.4; remark: listed apart in the source
Canis familiaris [18] = assay: Percent inhibition of the pressor responses to 0.75 ug/kg iv norepinephrine in pentobarbital-anesthetized dogs for a dose of 10 mg/kg; assay type: functional; conditions: Canis lupus familiaris
How it was run: (§4)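 Pentobarbital-anesthetized dogs (35 mg/kg iv) with femoral arterial pressure recording. Epinephrine (1 μg/kg), norepinephrine (0.75 μg/kg) and phenylephrine (7.5 μg/kg) iv challenges were given about every 10 min before and after rising iv test doses, which were spaced 90 min apart. Value is % inhibition of the pressor response.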

Canis familiaris [19] = assay: Percent inhibition of the pressor responses to 0.75 ug/kg iv norepinephrine in pentobarbital-anesthetized dogs for a dose of 1 mg/kg; assay type: functional; conditions: Canis lupus familiaris; how it was run: as §4
Canis familiaris [20] = assay: Change in mean arterial pressure in anesthetized dogs for a dose of 0.1 mg/kg; assay type: functional, Canis lupus familiaris, Artery
How it was run: (§5)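 Dogs anesthetized with sodium pentobarbital (35 mg/kg iv), femoral artery cannulated for pressure, ECG-triggered heart rate, femoral vein for dosing. Rising iv doses were given 90 min apart, and each dose is the full dose, not cumulative. Value is the maximal mean arterial pressure change 10–15 min after each dose, two dogs per compound, ±3 mmHg. Saline served as control.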

Canis familiaris [21] = assay: Change in mean arterial pressure in anesthetized dogs for a dose of 1 mg/kg; assay type: functional, Canis lupus familiaris, Artery; how it was run: as §5
Canis familiaris [22] = assay: Change in mean arterial pressure in anesthetized dogs for a dose of 10 mg/kg; assay type: functional, Canis lupus familiaris, Artery; how it was run: as §5
Canis familiaris [23] = assay: Percent inhibition of the pressor responses to 0.75 ug/kg iv norepinephrine in pentobarbital-anesthetized dogs for a dose of 5.0 mg/kg; assay type: functional; conditions: Canis lupus familiaris; how it was run: as §4
Canis familiaris [24] = assay: Percent inhibition of the pressor responses to 1 ug/kg iv Epinephrine in pentobarbital-anesthetized dogs for a dose of 0.1 mg/kg; assay type: functional; conditions: Canis lupus familiaris
How it was run: (§6)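 Dogs anesthetized with sodium pentobarbital 35 mg/kg iv; femoral artery cannulated for blood pressure, femoral vein for dosing. Epinephrine 1 μg/kg iv given at about 10-min intervals before and after increasing test doses. Test doses given iv at 90-min intervals. Result is per cent inhibition of the pressor response.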

Canis familiaris [25] = assay: Percent inhibition of the pressor responses to 1 ug/kg iv Epinephrine in pentobarbital-anesthetized dogs for a dose of 1 mg/kg; assay type: functional; conditions: Canis lupus familiaris; how it was run: as §4
Canis familiaris [26] = assay: Percent inhibition of the pressor responses to 1 ug/kg iv Epinephrine in pentobarbital-anesthetized dogs for a dose of 10 mg/kg; assay type: functional; conditions: Canis lupus familiaris; how it was run: as §6
Canis familiaris [27] = assay: Percent inhibition of the pressor responses to 7.5 ug/kg iv phenylephrine in pentobarbital-anesthetized dogs for a dose of 1 mg/kg; assay type: functional; conditions: Canis lupus familiaris; how it was run: as §4
Canis familiaris [28] = assay: Percent inhibition of the pressor responses to 7.5 ug/kg iv phenylephrine in pentobarbital-anesthetized dogs for a dose of 10 mg/kg; assay type: functional; conditions: Canis lupus familiaris; how it was run: as §4
Rattus norvegicus [29] = assay: Antihypertensive activity as percentage fall in systolic blood pressure in spontaneously hypertensive rats after a period of 4 hr for a dose of 50 mg/kg po; assay type: functional, Artery; how it was run: as §1
Canis familiaris [30] = assay: Percent inhibition of the pressor responses to 7.5 ug/kg iv phenylephrine in pentobarbital-anesthetized dogs for a dose of 0.1 mg/kg; assay type: functional; conditions: Canis lupus familiaris; how it was run: as §4

SMILES: CCC1NC(=O)OC12CCN(CC1COc3ccccc3O1)CC2 (stereo unspecified)
- Decrease in blood pressure (Rattus norvegicus [1]): -13%
- Decrease in blood pressure (Rattus norvegicus [2]): -11%
- Decrease in blood pressure (Rattus norvegicus [3]): 22%
- Decrease in blood pressure (Rattus norvegicus [4]): 51%
- Decrease in blood pressure (Rattus norvegicus [5]): 14%
- Decrease in blood pressure (Rattus norvegicus [6]; 50 mg/kg): 54% and 42%
- Decrease in blood pressure (Rattus norvegicus [7]): 42%

SMILES: CCN1CC2(CCN(CC(O)C3COc4ccccc4O3)CC2)OC1=O (stereo unspecified)
- Decrease in blood pressure (Rattus norvegicus [8]): 18%
- Decrease in blood pressure (Rattus norvegicus [9]): 9%
- Decrease in blood pressure (Rattus norvegicus [10]): inactive
- Decrease in blood pressure (Rattus norvegicus [11]): inactive
- Decrease in blood pressure (Rattus norvegicus [4]): 32%
- Decrease in blood pressure (Rattus norvegicus [6]; 50 mg/kg): 18% and 15%
- Decrease in blood pressure (Rattus norvegicus [7]): 11%

SMILES: O=C1NC(Cc2ccccc2)C2(CCN(CCc3c[nH]c4ccccc34)CC2)O1 (stereo unspecified)
- logD [12]: 2.68
- Decrease in blood pressure (Rattus norvegicus [13]): inactive
- Decrease in blood pressure (Rattus norvegicus [14]): inactive
- Decrease in blood pressure (Rattus norvegicus [15]): inactive
- Decrease in blood pressure (Rattus norvegicus [16]): 13%

SMILES: Cc1ccc(N(CC2=NCCN2)c2cccc(O)c2)cc1 [PHENTOLAMINE]
- logD [17]: 0.82
- inhibition in vivo at 10 mg/kg (Canis familiaris [18]): > 100%
- inhibition in vivo at 1 mg/kg (Canis familiaris [19]): > 100%
- MAP (Canis familiaris [20]): -9 mmHg
- MAP (Canis familiaris [21]): -11 mmHg
- MAP (Canis familiaris [22]): -33 mmHg
- inhibition in vivo at 5 mg/kg (Canis familiaris [23]): > 100%
- inhibition in vivo at 0.1 mg/kg (Canis familiaris [24]): 41%
- inhibition in vivo at 1 mg/kg (Canis familiaris [25]): > 100%
- inhibition in vivo at 10 mg/kg (Canis familiaris [26]): > 100%
- inhibition in vivo at 1 mg/kg (Canis familiaris [27]): 86%
- inhibition in vivo at 10 mg/kg (Canis familiaris [28]): 100%
- Decrease in blood pressure (Rattus norvegicus [29]): 16%
- Decrease in blood pressure (Rattus norvegicus [4]): 37%
- Decrease in blood pressure (Rattus norvegicus [6]): 30%
- Decrease in blood pressure (Rattus norvegicus [7]): 19%
- inhibition in vivo at 0.1 mg/kg (Canis familiaris [30]): 42%
